Assay results taken from ChEMBL document CHEMBL2150981, “Discovery and optimization of benzotriazine di-N-oxides targeting replicating and nonreplicating Mycobacterium tuberculosis” (J Med Chem, 2012).
≈ marks a conversion by molar mass, not a printed value.

Key:
L5178Y [1] = experiment: Mutagenicity against mouse L5178Y cells at 25 ug/mL after 4 hrs by MOLY assay in presence of S9 fraction; assay type: toxicity, cell-based; details: s9, 4 h
Summary of the method: (§1)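 Mouse lymphoma tk+/- → tk-/- forward mutation assay, 4 h or 24 h exposure, with or without Aroclor 1254-induced rat-liver S9. Endpoints were suspension and relative total growth, relative cloning efficiency, mutation frequency, and small TFT-resistant colonies (<0.6 mm). A call was positive for significant mutation-frequency induction; induction only slightly above 40 × 10^-6 net over mean solvent control was considered biologically negative.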

L5178Y [2] = experiment: Mutagenicity against mouse L5178Y cells at 10 ug/mL after 4 hrs by MOLY assay in absence of S9 fraction; assay type: toxicity, cell-based; summary of the method: as §1
Salmonella typhimurium [3] = experiment: Mutagenicity in Salmonella typhimurium TA98 assessed as increase in number of revertant colonies by Ames test in absence of S9 fraction; assay type: toxicity, organism-based; details: salmonella enterica subsp. enterica serovar typhimurium
Summary of the method: (§2)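 Plate-incorporation Ames test in Salmonella typhimurium TA98 and TA100, with and without an Aroclor 1254-induced rat-liver metabolic activation system containing 10% S9. Revertant colonies counted per plate, with means and standard deviations and background lawn condition recorded.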

Salmonella typhimurium [4] = experiment: Mutagenicity in Salmonella typhimurium TA100 assessed as increase in number of revertant colonies by Ames test in absence of S9 fraction; assay type: toxicity, organism-based; details: salmonella enterica subsp. enterica serovar typhimurium; summary of the method: as §2
L5178Y [5] = experiment: Mutagenicity against mouse L5178Y cells at 10 ug/mL after 4 hrs by MOLY assay in presence of S9 fraction; assay type: toxicity, cell-based; details: s9, 4 h; summary of the method: as §1
L5178Y [6] = experiment: Mutagenicity against mouse L5178Y cells at 25 ug/mL after 4 hrs by MOLY assay in absence of S9 fraction; assay type: toxicity, cell-based; summary of the method: as §1
L5178Y [7] = experiment: Mutagenicity against mouse L5178Y cells at 100 ug/mL after 4 hrs by MOLY assay in absence of S9 fraction; assay type: toxicity, cell-based; summary of the method: as §1
[8] = tested on: Mycobacterium tuberculosis; experiment: Antitubercular activity against Mycobacterium tuberculosis H37Rv incubated for 10 days in anaerobic condition followed by 48 hrs incubation in aerobic condition by LORA assay; assay type: functional
L5178Y [9] = experiment: Mutagenicity against mouse L5178Y cells at 100 ug/mL after 4 hrs by MOLY assay in presence of S9 fraction; assay type: toxicity, cell-based; details: s9, 4 h; summary of the method: as §1
[10] = tested on: Mycobacterium tuberculosis; experiment: Antitubercular activity against Mycobacterium tuberculosis H37Rv isolate SRI after 5 days by resazurin-based microplate assay; assay type: functional; details: 120 h
L5178Y [11] = experiment: Mutagenicity against mouse L5178Y cells at 50 ug/mL after 4 hrs by MOLY assay in absence of S9 fraction; assay type: toxicity, cell-based; summary of the method: as §1
[12] = tested on: Mycobacterium tuberculosis; experiment: Antitubercular activity against p-amino-salicyclic acid-resistant Mycobacterium tuberculosis ATCC 35821 after 5 days by resazurin-based microplate assay; assay type: functional; details: ATCC 35821, 120 h
Summary of the method: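 Mid-log cultures grown in 7H9 with glycerol, Tween-80 and ADC. Compounds in DMSO were tested two-fold from […] against ~10^5 CFU/mL, 37°C for 5 d. Resazurin was then added for a further 2 d, and fluorescence read at ex 530/em 590 with visual confirmation. MIC was the lowest concentration inhibiting 90% of growth. Final DMSO 0.625%; two-fold variation taken as assay error.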

Vero = experiment: Cytotoxicity against african green monkey Vero cells after 72 hrs by CellTiterGlo assay; details: chlorocebus sabaeus, vero, 72 h
L5178Y [13] = experiment: Mutagenicity against mouse L5178Y cells at 50 ug/mL after 4 hrs by MOLY assay in presence of S9 fraction; assay type: toxicity, cell-based; details: s9, 4 h; summary of the method: as §1
[14] = tested on: Mycobacterium tuberculosis; experiment: Antitubercular activity against Mycobacterium tuberculosis H37Rv isolate ITR after 7 days by luminescence spectrometry; assay type: functional; details: 168 h
Salmonella typhimurium [15] = experiment: Mutagenicity in Salmonella typhimurium TA98 assessed as increase in number of revertant colonies by Ames test in presence of S9 fraction; assay type: toxicity, organism-based; details: salmonella enterica subsp. enterica serovar typhimurium; summary of the method: as §2
Salmonella typhimurium [16] = experiment: Mutagenicity in Salmonella typhimurium TA100 assessed as increase in number of revertant colonies by Ames test in presence of S9 fraction; assay type: toxicity, organism-based; details: salmonella enterica subsp. enterica serovar typhimurium; summary of the method: as §2
[17] = Selectivity index, ratio of CC50 for Vero cells to MIC90 for Mycobacterium tuberculosis H37Rv isolate SRI; assay type: functional
Plasma = experiment: Plasma concentration in Balb/c mouse at 100 mg/kg, po at 24 hrs; assay type: ADME, organism-based; parameters: dose 100 mg/kg, route oral; details: in vivo, BLD = below limit of detection
Summary of the method: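 Single oral gavage dose of 100 mg/kg to female mice, three mice per time point. Blood was drawn at 5, 15, 30, 60 min and 2, 4, 6, 8 and 24 h and processed to plasma for analysis. Noncompartmental PK analysis.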

[18] = Solubility of the compound in 0.9% saline solution after 48 hrs by shake flask method at pH 7.4; assay type: physicochemical
Summary of the method: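 Shake-flask method in triplicate: ~20 mg of ground compound in 5 mL 0.9% saline pH 7.4, stirred at 25°C for 48 h. The sample was filtered through 0.45 µm PVDF and the filtrate quantified by HPLC at each compound's absorption maximum against a per-compound standard curve (R² > 0.99).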

L5178Y [19] = experiment: Mutagenicity against mouse L5178Y cells at 25 ug/mL after 24 hrs by MOLY assay in absence of S9 fraction; assay type: toxicity, cell-based; summary of the method: as §1
L5178Y [20] = experiment: Mutagenicity against mouse L5178Y cells at 10 ug/mL after 24 hrs by MOLY assay in absence of S9 fraction; assay type: toxicity, cell-based; summary of the method: as §1

SMILES | Activity (L5178Y [1]) | Activity (L5178Y [2]) | Activity (Salmonella typhimurium [3]) | Activity (Salmonella typhimurium [4]) | Activity (L5178Y [5]) | Activity (L5178Y [6]) | Activity (L5178Y [7]) | MIC90 [8] | Activity (L5178Y [9]) | MIC90 [10] | Activity (L5178Y [11]) | MIC90 [12] | CC50 (Vero) | Activity (L5178Y [13]) | MIC90 [14] | Activity (Salmonella typhimurium [15]) | Activity (Salmonella typhimurium [16]) | Selectivity Index [17] | Cp (Plasma) | solubility thermodynamic at 48 h [18] | also measured
CCNc1n[n+]([O-])c2cc3c(cc2[n+]1[O-])CCC3 | Toxic | Toxic | Dose-dependent effect | Dose-dependent effect | Toxic | Toxic | Toxic | 0.83 µg/mL (≈ 3.37 µM) | Toxic | 1.2 µg/mL (≈ 4.87 µM) | Toxic | 1.2 µg/mL (≈ 4.87 µM) | 36 µg/mL (≈ 146 µM) | Toxic | 0.95 µg/mL (≈ 3.86 µM) | Dose-dependent effect | Dose-dependent effect | 29 | – | – | –
CCNc1n[n+]([O-])c2ccccc2[n+]1[O-] | – | – | – | – | – | – | – | 0.37 µg/mL (≈ 1.79 µM) | – | 1.2 µg/mL (≈ 5.82 µM) | – | 1.2 µg/mL (≈ 5.82 µM) | – | – | 0.57 µg/mL (≈ 2.76 µM) | – | – | 17 | BLD | 1350 µg/mL (≈ 6550 µM) | –
[O-][n+]1nc(N2CCCC2)[n+]([O-])c2cc3c(cc21)CCC3 | Non-toxic | Non-toxic | Dose-dependent effect | Dose-dependent effect | Non-toxic | Non-toxic | Non-toxic | 0.99 µg/mL (≈ 3.64 µM) | Non-toxic | 0.31 µg/mL (≈ 1.14 µM) | Non-toxic | 0.31 µg/mL (≈ 1.14 µM) | 25 µg/mL (≈ 91.8 µM) | Non-toxic | 0.46 µg/mL (≈ 1.69 µM) | Dose-dependent effect | Dose-dependent effect | 80 | BLD | 280 µg/mL (≈ 1030 µM) | Activity (L5178Y [19]): Non-toxic; Activity (L5178Y [20]): Non-toxic
